Test results: ChEMBL document CHEMBL1671759, “Thr202Ala in thyA is a marker for the Latin American Mediterranean lineage of the Mycobacterium tuberculosis complex rather than para-aminosalicylic acid resistance” (2010)
Converted amounts (≈) assume the structure as drawn. The source made the active and inactive calls. No cut-off for these calls is given here.

Key:
[1] = test system: Mycobacterium tuberculosis; assay: Antimicrobial activity against Mycobacterium tuberculosis Beijing 1934/03 harboring thyA Thr202Ala single nucleotide polymorphism grown in Lowenstein-Jensen medium; assay type: functional
In short: (§1)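 PAS MIC by conventional susceptibility testing on Löwenstein-Jensen medium at 0.063, 0.13, 0.25, 0.5 and 1.0 mg/liter PAS. Strains were drawn from the reference collection and cultivated at the Borstel Supranational Reference Laboratory.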

[2] = test system: Mycobacterium tuberculosis; assay: Antimicrobial activity against Mycobacterium tuberculosis LAM 7968/03 harboring thyA Thr202Ala single nucleotide polymorphism grown in 7H9 broth assessed as decrease in bacterial growth at 0.125 to 2 ug/ml by spectrophotometry; assay type: functional, organism-based
In short: (§2)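 PAS growth curves in 7H9 broth with OADC (10%) and Tween 80 (0.05%), 37°C, rolling device. PAS was added at OD600 0.1 to 0, 0.13, 0.25, 0.5, 1.0 and 2.0 mg/liter. OD600 was read daily for 9 consecutive days, in triplicate. Curves are means of three independent experiments.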

[3] = test system: Mycobacterium tuberculosis; assay: Antimicrobial activity against Mycobacterium tuberculosis H37Rv 9679/00 harboring thyA Thr202Ala single nucleotide polymorphism grown in Lowenstein-Jensen medium; assay type: functional; in short: as §1
[4] = test system: Mycobacterium tuberculosis; assay: Antimicrobial activity against Mycobacterium tuberculosis Haarlem 9532/03 harboring thyA Thr202Ala single nucleotide polymorphism grown in 7H9 broth assessed as decrease in bacterial growth at 0.125 to 2 ug/ml by spectrophotometry; assay type: functional, organism-based; in short: as §2
[5] = test system: Mycobacterium tuberculosis; assay: Antimicrobial activity against Mycobacterium tuberculosis Haarlem 9532/03 harboring thyA Thr202Ala single nucleotide polymorphism grown in Lowenstein-Jensen medium; assay type: functional; in short: as §1
[6] = test system: Mycobacterium tuberculosis; assay: Antimicrobial activity against Mycobacterium tuberculosis Beijing 1934/03 harboring thyA Thr202Ala single nucleotide polymorphism grown in 7H9 broth assessed as decrease in bacterial growth at 0.125 to 2 ug/ml by spectrophotometry; assay type: functional, organism-based; in short: as §2
[7] = test system: Mycobacterium tuberculosis; assay: Antimicrobial activity against Mycobacterium tuberculosis LAM 8885/05 harboring thyA Thr202Ala single nucleotide polymorphism grown in Lowenstein-Jensen medium; assay type: functional; in short: as §1
[8] = test system: Mycobacterium tuberculosis; assay: Antimicrobial activity against Mycobacterium tuberculosis H37Rv 9679/00 harboring thyA Thr202Ala single nucleotide polymorphism grown in 7H9 broth assessed as decrease in bacterial growth at 0.125 to 2 ug/ml by spectrophotometry; assay type: functional, organism-based; in short: as §2
[9] = test system: Mycobacterium tuberculosis; assay: Antimicrobial activity against Mycobacterium tuberculosis LAM 8885/05 harboring thyA Thr202Ala single nucleotide polymorphism grown in 7H9 broth assessed as decrease in bacterial growth at 0.125 to 2 ug/ml by spectrophotometry; assay type: functional, organism-based; in short: as §2
[10] = test system: Mycobacterium tuberculosis; assay: Antimicrobial activity against Mycobacterium tuberculosis LAM 7968/03 harboring thyA Thr202Ala single nucleotide polymorphism grown in Lowenstein-Jensen medium; assay type: functional; in short: as §1

## Nc1ccc(C(=O)O)c(O)c1 [AMINOSALICYLIC ACID]
[1]
  MIC: 0.5 ng/mL (≈ 3.27 nM)
[2]
  Activity: Active
[3]
  MIC: 0.5 ng/mL (≈ 3.27 nM)
[4]
  Activity: Active
[5]
  MIC: 0.5 ng/mL (≈ 3.27 nM)
[6]
  Activity: Active
[7]
  MIC: 0.5 ng/mL (≈ 3.27 nM)
[8]
  Activity: Active
[9]
  Activity: Active
[10]
  MIC: 0.5 ng/mL (≈ 3.27 nM)
